Laboratory results taken from publication PMC3749563 (British Journal of Cancer, 2013).

Tests used:
γ-secretase = conditions: ref Luistro et al, 2009; cited from earlier work
[1] = single agent, 3 consecutive days per week schedule; ref Tolcher et al, 2012; cited from earlier work
[2] = system: α1-acid glycoprotein and albumin; conditions: ref Wu et al, 2012; cited from earlier work
[3] = system: circulating VEGF-A, VEGF-C, SDF-1; assay: Circulating biomarker evaluation; type: in vivo, human; conditions: after dosing with cediranib (with RO4929097), cycle 1
Outline: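 Patients with advanced solid tumours. Blood was drawn before dosing on cycle 1 day 1, cycle 1 day 22 and cycle 2 day 1. Plasma VEGF-A, VEGF-B, VEGF-C, bFGF, SDF-1-alpha, IL-6 and IL-8 were measured by commercial ELISA kits following the manufacturer's protocol. Samples were run in duplicate, with a triplicate if values differed by more than 15%. Results were discarded unless at least two agreed within 15%.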

[4] = Dose-limiting toxicities and recommended phase II dose; type: in vivo, human; conditions: cediranib daily, in combination with RO4929097; highest dose level completed
[5] = system: VEGF receptors (VEGFR-1, VEGFR-2 and VEGFR-3), and c-Kit; conditions: ref Wedge et al, 2005; cited from earlier work

Row | SMILES | γ-Secretase inhibition (γ-secretase) | Daily dose at which reversible CYP3A4 autoinduction was detected [1] | Plasma protein binding [2] | Change of circulating SDF-1 [3] | Change of circulating VEGF-A [3] | Change of circulating VEGF-C [3] | Recommended phase II dose (RP2D) [4] | Inhibition of VEGF signalling [5]
1 | CC(C)(C(=O)NCC(F)(F)C(F)(F)F)C(=O)N[C@@H]1C(=O)Nc2ccccc2-c2ccccc21 [RO4929097] | potent and selective | above 24 mg | highly bound | – | – | – | – | –
2 | COc1cc2c(Oc3ccc4[nH]c(C)cc4c3F)ncnc2cc1OCCCN1CCCC1 [cediranib] | – | – | – | Increases | Increases | Increases | 30 mg | highly potent inhibitor
